From PubChem
MrgX1 antagonist – antagonists of human MrgX1 receptor, primary screen, HEK293 cells, Fluo-4 calcium flux. Mas-related G-protein coupled receptor member X1 (Homo sapiens), Q96LB2. BAM8-22 antagonism; stronger effect = lower value. B-score at 10 µM. 310,000 compounds, 1.3% hits. AID 588676, 2011;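 active = calcium-response B-score plate-corrected more than 3 library SD below zero, starting fluorescence within 5 deviations, no agonist response on first addition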;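 also: peak minus trough fluorescence over baseline after final BAM8-22 challenge near maximal dose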
Target sequence (Q96LB2 whole entry, looked up): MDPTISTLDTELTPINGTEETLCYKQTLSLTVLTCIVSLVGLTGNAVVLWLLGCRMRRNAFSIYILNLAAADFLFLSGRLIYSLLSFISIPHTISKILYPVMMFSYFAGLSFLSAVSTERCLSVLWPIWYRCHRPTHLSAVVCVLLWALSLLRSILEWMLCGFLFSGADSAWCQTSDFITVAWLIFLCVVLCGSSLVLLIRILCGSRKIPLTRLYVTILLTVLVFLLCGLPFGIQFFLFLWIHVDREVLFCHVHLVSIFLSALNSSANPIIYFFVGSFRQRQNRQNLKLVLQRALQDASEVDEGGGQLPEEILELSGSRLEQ
RGS4 inh – RGS4 inhibitors, primary screen, cell-based, HEK293 M3R inducible RGS4, calcium flux. AID 463165, 2010. Fluo-4 calcium flux; stronger effect = higher value; triggered by carbachol at its EC20. Regulator of G-protein signaling 4 (Homo sapiens), P49798. 310,000 compounds, 0.45% hits. B-score at 10 µM;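 active = B-score, a plate-corrected calcium signal, over three deviations above library mean, with baseline fluorescence within five deviations of library mean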;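 also: RGS4 expression induced by doxycycline in cells with stable M3 receptor; B-score is computed from the integrated fluorescence ratio over baseline after carbachol; higher B-score means a larger calcium signal and so more RGS4 inhibition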
Target sequence (P49798 whole entry, looked up): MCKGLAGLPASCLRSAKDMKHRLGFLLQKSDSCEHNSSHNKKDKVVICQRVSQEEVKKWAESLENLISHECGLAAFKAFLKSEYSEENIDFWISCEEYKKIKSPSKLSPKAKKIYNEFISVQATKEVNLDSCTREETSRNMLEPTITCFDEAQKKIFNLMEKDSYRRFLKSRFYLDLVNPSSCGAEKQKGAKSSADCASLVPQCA
MrgX1 agonist – agonists of human MrgX1 receptor, primary screen, HEK293 cells, Fluo-4 calcium flux; B-score at 10 µM; 310,000 compounds, 0.44% hits; AID 588627, 2011; Fluo-4 calcium fluorescence, agonist mode; stronger effect = higher value;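 active = calcium response B-score plate-corrected fluorescence ratio at least 3 library SD, with starting fluorescence B-score inside 5 SD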
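times = overnight plating, then 30 min 37 °C plus 30 min room-temperature dye loading | assay system = stable human MrgX1 HEK293 cell line | input = fifteen thousand cells per well | signal = kinetic calcium dye fluorescence, Fluo-4 NW | dosing = compound delivered in addition one of three | read-out = B-scored fluorescence response ratio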
RGS4 pot – RGS4 potentiators or activators, primary screen, cell-based, HEK293 M3R inducible RGS4, calcium flux; carbachol calcium flux Fluo4; stronger effect = lower value; B-score at 10 µM; 310,000 compounds, 0.92% hits; AID 463111, 2010;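 active = B-score of the integrated calcium signal more than 4 SD below the library mean, with starting fluorescence not abnormally high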;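 also: negative B-score means reduced calcium response which marks RGS4 activation or potentiation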
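Reagent: ECmax carbachol challenge; Test system: M3R-expressing HEK293 line, RGS4 induced by doxycycline; Schedule: overnight RGS4 induction, 30 min dye load 37 °C, 20 min compound RT; Detection: calcium dye Fluo4 fluorescence; Read-out: Agonist-evoked peak-minus-minimum fluorescence over baseline, integrated ratio, B score.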
MrgX1 allo act – positive allosteric modulators of MrgX1, primary screen, HEK293 cells, Fluo-4 calcium flux; Mas-related G-protein coupled receptor member X1 (Homo sapiens), Q96LB2; FDSS; stronger effect = higher value; B-score at 10 µM; 310,000 compounds, 0.63% hits;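 active = plate-corrected calcium response at least 3 library SD above typical, normal starting fluorescence, not activating the receptor alone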;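 also: compound read alongside a low EC10 to EC30 dose of BAM8-22 agonist; peak minus trough fluorescence over baseline measured at the second addition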
Active calls of the source: *. Hits are enriched below; roughly 3.5% of the tested compounds scored in any of these assays.

Results for CC(=O)Nc1ccc(C2=NN(C)C(=NCc3ccccc3)SC2)cc1 ?
MrgX1 antagonist: inactive; RGS4 inh: inactive; MrgX1 agonist: inactive; RGS4 pot: inactive; MrgX1 allo act: 7.7*

How did CC1CN(C(=O)CCCN2C(=O)c3ccccc3C2=O)CC(C)O1 (stereo unspecified) do in these assays?
MrgX1 antagonist: inactive; RGS4 inh: inactive; MrgX1 agonist: inactive; RGS4 pot: inactive; MrgX1 allo act: inactive

How did CC[N+](C)(CC)CCC(c1ccccc1)C1CCCCC1 (stereo unspecified) do in these assays?
MrgX1 antagonist: inactive; RGS4 inh: inactive; MrgX1 agonist: inactive; RGS4 pot: -8.7*; MrgX1 allo act: inactive

What do the screens show for `C=CS(=O)(=O)c1sc(Cl)c(N2CCOCC2)c1[N+](=O)[O-]`?
RGS4 inh: inactive; RGS4 pot: -11*

How did O=C(NCCc1ccccc1)c1cc(S(=O)(=O)N2CCCC2)ccc1F do in these assays?
MrgX1 antagonist: inactive; RGS4 inh: inactive; MrgX1 agonist: inactive; RGS4 pot: inactive; MrgX1 allo act: inactive

How did CC1C2CC(C/C2=N/NC(=O)c2cccs2)C1(C)C (stereo unspecified) do in these assays?
MrgX1 antagonist: inactive; RGS4 inh: inactive; MrgX1 agonist: inactive; RGS4 pot: inactive; MrgX1 allo act: 8.7*

How did CC1(C)CCc2c([nH]c3ccccc3c2=O)O1 do in these assays?
MrgX1 antagonist: inactive; RGS4 inh: inactive; MrgX1 agonist: inactive; RGS4 pot: -7*; MrgX1 allo act: inactive

How did Nc1nc(CSc2nc3ccccc3s2)nc(N2CCCCC2)n1 do in these assays?
MrgX1 antagonist: inactive; RGS4 inh: inactive; MrgX1 agonist: inactive; RGS4 pot: inactive; MrgX1 allo act: inactive

How did CN(CC(=O)Nc1ccc(Cl)cc1)C(=O)Cc1c(F)cccc1Cl do in these assays?
MrgX1 antagonist: inactive; RGS4 inh: inactive; MrgX1 agonist: inactive; RGS4 pot: inactive; MrgX1 allo act: inactive

What do the screens show for `COc1ccccc1OCC(O)Cn1c(=N)n(Cc2ccccc2)c2ccccc21` (stereo unspecified)?
MrgX1 antagonist: inactive; RGS4 inh: inactive; MrgX1 agonist: inactive; RGS4 pot: inactive; MrgX1 allo act: inactive

What do the screens show for `NS(=O)(=O)c1ccc(-c2ccc(/C=C3\SC(=S)N(C4CCS(=O)(=O)C4)C3=O)o2)cc1` (stereo unspecified)?
MrgX1 antagonist: -8.6*; RGS4 inh: inactive; MrgX1 agonist: inactive; RGS4 pot: inactive; MrgX1 allo act: inactive

What do the screens show for `CCn1c(=O)c2c(nc3n2CCCN3CCc2ccc(OC)c(OC)c2)n(C)c1=O`?
MrgX1 antagonist: inactive; RGS4 inh: inactive; MrgX1 agonist: inactive; RGS4 pot: inactive; MrgX1 allo act: inactive

How did Cc1cc(Nc2ccccc2)nc(NCc2ccccc2)n1 do in these assays?
MrgX1 antagonist: inactive; RGS4 inh: inactive; MrgX1 agonist: inactive; RGS4 pot: inactive; MrgX1 allo act: inactive

Results for Cc1cccc(C(=O)NCCCNC(=O)c2cccc(C)c2)c1 ?
MrgX1 antagonist: inactive; RGS4 inh: inactive; MrgX1 agonist: inactive; RGS4 pot: inactive; MrgX1 allo act: inactive

What do the screens show for `CC(C)=CC(=O)OCC(=O)Nc1cccc([N+](=O)[O-])c1`?
MrgX1 antagonist: -8.6*; RGS4 inh: inactive; MrgX1 agonist: inactive; RGS4 pot: inactive; MrgX1 allo act: inactive

Results for O=[N+]([O-])c1ccc(NC(=S)NCCc2ccccc2)cc1 ?
MrgX1 antagonist: -4.9*; RGS4 inh: inactive; MrgX1 agonist: inactive; RGS4 pot: inactive; MrgX1 allo act: inactive

Results for CCNc1nc(SCc2ccccc2)nc(N2CCOCC2)n1 ?
MrgX1 antagonist: inactive; MrgX1 agonist: inactive; MrgX1 allo act: inactive

What do the screens show for `Cc1cccc(CC(=O)N2CCN(C(=O)c3ccco3)CC2)c1`?
MrgX1 antagonist: inactive; RGS4 inh: inactive; MrgX1 agonist: inactive; RGS4 pot: inactive; MrgX1 allo act: inactive

What do the screens show for `COc1ccc(C2C3=C(CC(C)(C)CC3=O)OC(N)=C2[N+](=O)[O-])cc1` (stereo unspecified)?
MrgX1 antagonist: inactive; RGS4 inh: inactive; MrgX1 agonist: inactive; RGS4 pot: inactive; MrgX1 allo act: inactive

What do the screens show for `Nc1nc(NCC2CCCO2)nc(Nc2ccc(Cl)cc2)c1[N+](=O)[O-]` (stereo unspecified)?
MrgX1 antagonist: inactive; RGS4 inh: inactive; MrgX1 agonist: inactive; RGS4 pot: inactive; MrgX1 allo act: 6.8*

What do the screens show for `CCc1cc(=O)n2c([nH]c3ccccc32)c1C#N`?
MrgX1 antagonist: inactive; RGS4 inh: inactive; MrgX1 agonist: inactive; RGS4 pot: inactive; MrgX1 allo act: inactive

What do the screens show for `c1cnc(N2CCN(c3nc4ccccc4n4cnnc34)CC2)nc1`?
MrgX1 antagonist: inactive; RGS4 inh: inactive; MrgX1 agonist: inactive; RGS4 pot: inactive; MrgX1 allo act: inactive

How did CCCOC(=O)CCCCC1SCC(NC(=O)OC)C1NC(=O)OC (stereo unspecified) do in these assays?
MrgX1 antagonist: -8.1*; RGS4 inh: inactive; MrgX1 agonist: inactive; RGS4 pot: inactive; MrgX1 allo act: inactive

What do the screens show for `CCN(CC(=O)NC(=O)NC1CCCC1)Cc1ccccc1`?
MrgX1 antagonist: inactive; RGS4 inh: inactive; MrgX1 agonist: inactive; RGS4 pot: inactive; MrgX1 allo act: inactive

How did Cc1ccc(NC(=O)c2snc3ccc(Cl)cc23)cc1C do in these assays?
MrgX1 antagonist: inactive; RGS4 inh: inactive; MrgX1 agonist: inactive; RGS4 pot: inactive; MrgX1 allo act: inactive

Results for Cc1cc(NC(=O)c2c([N+](=O)[O-])c(C)nn2C)no1 ?
MrgX1 antagonist: -5*; RGS4 inh: inactive; MrgX1 agonist: inactive; RGS4 pot: inactive; MrgX1 allo act: inactive

How did CCOC(=O)C1=C(O)c2ccccc2C(=O)/C1=C\c1ccc(C)cc1 do in these assays?
MrgX1 antagonist: inactive; MrgX1 agonist: 28*; MrgX1 allo act: inactive

How did c1ccc(-c2oc3ncnc(NCCCn4ccnc4)c3c2-c2ccccc2)cc1 do in these assays?
MrgX1 antagonist: -5.4*; RGS4 inh: inactive; MrgX1 agonist: inactive; RGS4 pot: inactive; MrgX1 allo act: inactive

How did CCOc1ccc(NC(=O)NNC(=O)c2ccc(CC)s2)cc1 do in these assays?
MrgX1 antagonist: inactive; RGS4 inh: inactive; MrgX1 agonist: inactive; RGS4 pot: inactive; MrgX1 allo act: inactive
